Source: paper PMC3374645 (European Journal of Pharmaceutical Sciences, 2012)
In brackets after ≈: the same amount, converted by molar mass. Where two headings read alike, the source gives them in different places.

Assays:
[1] = comparison value, no reference given; cited from earlier work
[2] = 2008, cited from earlier work
[3] = Simultaneous three-compartment model fit of i.v. and oral data; format: in vivo, Sprague–Dawley rats; details: rat
Procedure, shortened: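 Pooled i.v. (5.0 mg/kg) and oral (20, 40, 60 mg/kg gavage) rat plasma data were fitted simultaneously by generalized least squares with variance error models. The structural model had three compartments with combined zero-order/Michaelis–Menten limited systemic uptake. Models were discriminated by goodness-of-fit plots, residuals, SE, CV%, CI95% and lowest AIC.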

[4] = Partition coefficient in octanol:water system; format: physicochemical; details: pH 7.0
Procedure, shortened: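 Test compound (1.0 mg) was added to 4.0 mL of a 1:1 octanol:water mixture at pH 7.0 and shaken vigorously for 30 min. Phases were separated by centrifugation, passed through 0.1 µm filters and quantified by reverse-phase C18 HPLC (90% acetonitrile, 242 nm).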

[5] = Parallel artificial membrane permeability assay; format: in vitro ADME; details: PAMPA, pH 7.4, 4 h
[6] = Three-compartment model fit after i.v. administration; format: in vivo, Sprague–Dawley rats; details: rat, i.v. 5.0 mg/kg
Procedure, shortened: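 Rats received a tail-vein injection of 5.0 mg/kg in ethanol/TPGS/water vehicle. Plasma was taken from 0.017 to 24 h and assayed by HPLC. Concentration–time data were fitted by generalized least squares to three-compartment mass-balance differential equations, seeded with noncompartmental estimates. Parameters are reported with CV%; Vss was taken as the sum of the compartment volumes.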

[7] = Noncompartmental pharmacokinetics after oral administration; format: in vivo, Sprague–Dawley rats; details: rat
Procedure, shortened: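 Male Sprague–Dawley rats (240–350 g, n = 5/group) were fasted overnight and gavaged with 2% (w/v) test compound in ethanol/TPGS/water. Tail-vein plasma was sampled predose and 0.25–24 h, precipitated with acetonitrile, and run on C18 HPLC at 242 nm (nimesulide internal standard; 0.05–8.00 μg/mL calibration). Per-rat SHAM analysis used log-trapezoidal AUC, with CL = Dose/AUC.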

[8] = Saturation solubility, shake-flask in buffers, HPLC; format: physicochemical
Procedure, shortened: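 Shake-flask method: excess test compound was placed in 1.0 mL citrate, HEPES or phosphate buffer at pH 2.0–8.0 and shaken 24 h at 25.0 ± 0.1 °C, 1500 rpm. Suspensions then stood unshaken overnight before centrifugation. Supernatants were filtered (0.1 µm) and measured by reverse-phase C18 HPLC at 242 nm.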

Caco-2 monolayers = test: Bidirectional permeability in Caco-2 monolayers; format: in vitro ADME

Compound: c1ccc2c(Cc3c[nH]c4ccccc34)c[nH]c2c1 [DIM, 3,3′-diindolylmethane]
- Log K0/w [1]: ≈ 4.0
- Cmax ([2]; single 100 mg dose ref Reed et al.): 32 ng/mL
- Cmax ([2]; single 200 mg dose ref Reed et al.): 104 ng/mL
- Cmax ([2]; single 300 mg dose ref Reed et al.): 108 ng/mL

Compound: c1ccc(-c2ccc(C(c3c[nH]c4ccccc34)c3c[nH]c4ccccc34)cc2)cc1 [DIM-P, DIM-C-pPhC6H5]
- zero-order absorption site access rate ([3]; oral 20 mg/kg): 14 mg/h/kg
- zero-order absorption site access rate ([3]; oral 40 mg/kg): 28 mg/h/kg
- zero-order absorption site access rate ([3]; oral 60 mg/kg): 42 mg/h/kg
- CLC ([3]; simultaneous fit i.v. 5.0 and oral 20, 40, 60 mg/kg): 0.77 mL/min/kg
- Abmax (maximum absorption rate at saturation) ([3]; simultaneous fit i.v. and oral): 60.65 µg/min/kg
- CLd1 ([3]; simultaneous fit i.v. and oral): 0.606 mL/min/kg
- CLd2 ([3]; simultaneous fit i.v. and oral): 0.319 mL/min/kg
- FBIO ([3]; simultaneous fit i.v. and oral): 0.126
- SD50 (amount of drug at the absorption site at 50% saturation) ([3]; simultaneous fit i.v. and oral): 8.6797 mg/kg
- Tsite (time required for drug to reach absorption site) ([3]; simultaneous fit i.v. and oral): 85.20 min
- V1 ([3]; simultaneous fit i.v. and oral): 646.06 mL/kg
- V2 ([3]; simultaneous fit i.v. and oral): 28.50 mL/kg
- VC ([3]; simultaneous fit i.v. and oral): 13.9 mL/kg
- experimental Log K0/w [4]: 6.79 ± 0.12 and ≈ 7.0
- donor-to-receptor apparent permeability (Papp) ([5]; stirred water layer): 2.69 ± 0.08 × 10^−6 cm/s
- donor-to-receptor apparent permeability (Papp) ([5]; unstirred water layer): 0.58 ± 0.07 × 10^−6 cm/s
- apparent distributional phase [6]: < 2 h
- VSS ([6]; secondary parameter): 682.85 mL/kg
- t1/2 ([6]; secondary parameter): 639.18 min
- CLC ([6]; three compartment model): 0.74 mL/min/kg
- CLd1 ([6]; three compartment model): 0.56 mL/min/kg
- CLd2 ([6]; three compartment model): 0.29 mL/min/kg
- V1 ([6]; three compartment model): 640.98 mL/kg
- V2 ([6]; three compartment model): 28.22 mL/kg
- VC ([6]; three compartment model): 13.65 mL/kg
- AUC0–24h /Dose ([7]; oral 20 mg/kg): 2.28 ± 0.46 (min/L) *10^−3
- AUMC0–24h ([7]; oral 20 mg/kg): 250.45 ± 62.42 μg × min^2/mL
- AUMC0–24h/Dose ([7]; oral 20 mg/kg): 0.012 ± 0.003 min^2/mL
- CL ([7]; oral 20 mg/kg): 51.91 ± 3.89 mL/kg/h
- Cmax ([7]; oral 20 mg/kg): 7.21 ± 1.19 µg/mL
- Cmax/dose ([7]; oral 20 mg/kg): 0.36 ± 0.06
- FBIO (absolute bioavailability) ([7]; oral 20 mg/kg): 0.13 ± 0.03
- MRT ([7]; oral 20 mg/kg): 5.47 ± 0.64 h
- Terminal t1/2 ([7]; oral 20 mg/kg): 6.91 ± 3.84 h
- Vss ([7]; oral 20 mg/kg): 499.79 ± 223.605 mL/kg
- time of maximum plasma level ([7]; oral 20 mg/kg): 2 h
- AUMC0–24h ([7]; oral 40 mg/kg): 548.85 ± 207.09 μg × min^2/mL
- AUMC0–24h/Dose ([7]; oral 40 mg/kg): 0.014 ± 0.005 min^2/mL
- CL ([7]; oral 40 mg/kg): 49.89 ± 4.52 mL/kg/h
- Cmax ([7]; oral 40 mg/kg): 11.27 ± 1.04 µg/mL
- Cmax/dose ([7]; oral 40 mg/kg): 0.28 ± 0.03
- FBIO (absolute bioavailability) ([7]; oral 40 mg/kg): 0.12 ± 0.03
- MRT ([7]; oral 40 mg/kg): 6.29 ± 1.14 h
- Terminal t1/2 ([7]; oral 40 mg/kg): 7.86 ± 3.12 h
- Vss ([7]; oral 40 mg/kg): 548.61 ± 164.78 mL/kg
- time of maximum plasma level ([7]; oral 40 mg/kg): 2 h
- AUC0–24h /Dose ([7]; oral 60 mg/kg): 2.32 ± 0.46 (min/L) *10^−3
- AUMC0–24h ([7]; oral 60 mg/kg): 912.16 ± 299.02 μg × min^2/mL
- AUMC0–24h/Dose ([7]; oral 60 mg/kg): 0.015 ± 0.005 min^2/mL
- CL ([7]; oral 60 mg/kg): 50.38 ± 3.49 mL/kg/h
- Cmax ([7]; oral 60 mg/kg): 17.86 ± 1.62 µg/mL
- Cmax/dose ([7]; oral 60 mg/kg): 0.30 ± 0.03
- FBIO (absolute bioavailability) ([7]; oral 60 mg/kg): 0.13 ± 0.03
- MRT ([7]; oral 60 mg/kg): 6.43 ± 0.81 h
- Terminal t1/2 ([7]; oral 60 mg/kg): 7.60 ± 2.34 h
- Vss ([7]; oral 60 mg/kg): 542.39 ± 128.04 mL/kg
- time of maximum plasma level ([7]; oral 60 mg/kg): 3 h
- absolute bioavailability ([7]; oral, as stated in abstract): 0.13 ± 0.06
- aqueous solubility ([8]; pH 2.0, 25 °C, 24 h shake-flask): 0.28 ± 0.03 µg/mL (≈ 0.703 µM)
- maximum aqueous solubility ([8]; pH 8.0, 25 °C, 24 h shake-flask): 0.73 ± 0.09 µg/mL
- overall solubility ([8]; pH range 2–8): less than 1.0 μg/mL
- Peff A–B (Caco-2 monolayers; Caco-2, apical pH 5): 0.34 ± 0.06 × 10^−6 cm/s
- Peff B–A (Caco-2 monolayers; Caco-2, apical pH 5): 0.53 ± 0.08 × 10^−6 cm/s
- Peff A–B (Caco-2 monolayers; Caco-2, apical pH 5.8): 0.33 ± 0.07 × 10^−6 cm/s
- Peff B–A (Caco-2 monolayers; Caco-2, apical pH 5.8): 0.50 ± 0.06 × 10^−6 cm/s
- Peff A–B (Caco-2 monolayers; Caco-2, apical pH 6.8): 0.35 ± 0.06 × 10^−6 cm/s
- Peff B–A (Caco-2 monolayers; Caco-2, apical pH 6.8): 0.52 ± 0.07 × 10^−6 cm/s
- average Peff, B–A (Caco-2 monolayers; Caco-2, basolateral to apical, average): 0.51 ± 0.09 × 10^−6 cm/s
- absorptive (A–B) versus secretive (B–A) transport (Caco-2 monolayers; bidirectional Caco-2, no active efflux): nearly unity
- Biopharmaceutics Classification System (BCS) class (Caco-2 monolayers; from low solubility and low permeability): Class IV

Compound: Lucifer Yellow [reference compound]
- mean permeability of paracellular control (Caco-2 monolayers; Caco-2 monolayer integrity control): < 1.5e-07 cm/s
